From ChEMBL document CHEMBL3861996, “Arylsulfonamide derivatives of (aryloxy)ethyl pyrrolidines and piperidines as α1-adrenergic receptor antagonist with uro-selective activity” (Bioorg Med Chem, 2016)

How the values were obtained:
[1] = molecular target: 5-hydroxytryptamine receptor 7 (Homo sapiens) (UniProt P34969); assay: Displacement of [3H]-LSD from human 5-HT7 receptor expressed in CHO-K1 cell membranes at 10 uM after 2 hr by micro beta2 scintillation counting analysis; details: 0.1 uM, in the assay text read “at 0.1 uM” for “at 10 uM”
How it was run: (§1)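 Membranes of CHO-K1 cells stably expressing human 5-HT1A or 5-HT7 receptor. Buffer 50 mM Tris–HCl, 0.1 mM EDTA, 10 mM MgCl2. Each compound screened at final 10 µM and 1 µM. Incubation at 37 °C, 1 h for 5-HT1A and 2 h for 5-HT7. Non-specific binding defined with 10 µM 5-HT (5-HT1A) or 10 µM methiothepine (5-HT7). Output is percent inhibition of specific binding.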

[2] = tested on: Rattus norvegicus; assay: Hypotensive activity in normotensive anesthetized Wistar rat assessed as decrease in systolic blood pressure at 2 mg/kg, iv administered as single dose measured 60 mins post dose relative to control; format: functional; details: 1 h
How it was run: (§2)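 Male Wistar rats (200–250 g), groups of six, anaesthetized with thiopental 70 mg/kg ip. Left carotid artery cannulated with heparinized saline-filled tubing for pressure recording. Compounds dissolved in water and given once iv. Blood pressure taken at 0 min (control) and over 60 min afterward. Data as mean ± SEM, analysed by one-way ANOVA with Dunnett's test against 0 min.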

[3] = tested on: Rattus norvegicus; assay: Hypotensive activity in normotensive anesthetized Wistar rat assessed as decrease in systolic blood pressure at 5 mg/kg, iv administered as single dose measured 60 mins post dose relative to control; format: functional; details: 1 h; how it was run: as §2
[4] = molecular target: 5-hydroxytryptamine receptor 7 (Homo sapiens) (UniProt P34969); assay: Displacement of [3H]-LSD from human 5-HT7 receptor expressed in CHO-K1 cell membranes at 1 uM after 2 hr by micro beta2 scintillation counting analysis; how it was run: as §1
[5] = tested on: Rattus norvegicus; assay: Hypotensive activity in normotensive anesthetized Wistar rat assessed as decrease in diastolic blood pressure at 2 mg/kg, iv administered as single dose measured 60 mins post dose relative to control; format: functional; details: 1 h; how it was run: as §2
[6] = tested on: Rattus norvegicus; assay: Hypotensive activity in normotensive anesthetized Wistar rat assessed as decrease in diastolic blood pressure at 5 mg/kg, iv administered as single dose measured 60 mins post dose relative to control; format: functional; details: 1 h; how it was run: as §2

Chain of 5-hydroxytryptamine receptor 7 (Homo sapiens) (P34969 whole entry): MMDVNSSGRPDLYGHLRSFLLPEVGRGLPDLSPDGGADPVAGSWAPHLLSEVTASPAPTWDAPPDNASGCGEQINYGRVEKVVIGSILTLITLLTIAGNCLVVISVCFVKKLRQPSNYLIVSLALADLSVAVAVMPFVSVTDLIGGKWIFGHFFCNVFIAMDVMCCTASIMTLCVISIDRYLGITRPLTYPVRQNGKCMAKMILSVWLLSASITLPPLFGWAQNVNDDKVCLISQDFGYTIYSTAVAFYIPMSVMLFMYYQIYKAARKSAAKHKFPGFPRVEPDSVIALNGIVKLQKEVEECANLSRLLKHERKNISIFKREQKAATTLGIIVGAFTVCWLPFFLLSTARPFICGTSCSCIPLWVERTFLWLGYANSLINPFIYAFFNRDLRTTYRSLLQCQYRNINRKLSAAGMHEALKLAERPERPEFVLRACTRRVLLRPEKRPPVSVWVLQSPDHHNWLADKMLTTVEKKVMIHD

inhibition [1] [%] | inhibition [4] [%] | SMILES | inhibition in vivo at 2 mg/kg [2] [%] | inhibition in vivo at 5 mg/kg [3] [%] | inhibition in vivo at 2 mg/kg [5] [%] | inhibition in vivo at 5 mg/kg [6] [%]
45 | 90 | CC(C)Oc1ccccc1OCCN1CCC(CNS(=O)(=O)c2cccc(Cl)c2F)CC1 | 7 | 2 to 5 | – | –
51 | 91 | CC(C)Oc1ccccc1OCCN1CCC(CNS(=O)(=O)c2cccc3cccnc23)CC1 | – | – | – | –
41 | 87 | COc1ccccc1OCCN1CCC(NS(=O)(=O)c2cncc3ccccc23)CC1 | 4 to 10 | 6 to 11 | 4 to 8 | 2 to 8
54 | 89 | COc1ccccc1OCCN1CCC(CNS(=O)(=O)c2cncc3ccccc23)CC1 | – | – | – | –
16 | 52 | COc1ccc(S(=O)(=O)NCC2CCN(CCOc3ccccc3OC)CC2)cc1OC | – | – | – | –
